Publication PMC12279052 (RSC Advances, 2025)

Assays:
[1] = test system: human hepatocellular carcinoma cell line HepG2; assay: Cell toxicity assay, MTT; assay type: cell-based; details: HepG2, MTT, 24 h, n = 3
[2] = Density measurement, apparent molar volume at infinite dilution in water; assay type: physicochemical; details: aqueous solution
Procedure, shortened: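 Solution density was measured with a vibrating-tube densitometer calibrated with dry air and double-distilled water, with Peltier temperature control at ±0.01 K and density uncertainty 2.0 × 10−4 g cm−3. Apparent molar volumes were computed versus molality. Infinite-dilution values came from the Redlich–Mayer equation with empirical parameters Sv and Bv.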

[3] = Steady-state fluorescence with pyrene probe; assay type: physicochemical; details: 298.15 K
Procedure, shortened: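 Pyrene (1 μM) served as probe at 298.15 K. Excitation was 335 nm, emission 355–650 nm, slits 2.5 nm, 700 V, 240 nm min−1, in a 1 cm quartz cuvette. cmc came from a Boltzmann fit of I1/I3 (373/384 nm). For Nagg, test compound at 2.5 cmc was quenched with cetylpyridinium chloride at 0.2–1.0 × 10−4 mol dm−3, and Nagg was derived from linear ln(I0/I) versus [Q].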

[4] = test system: Staphylococcus aureus ATCC29213; assay: Antibacterial activity, broth dilution MIC; assay type: cell-based; details: S. aureus, n = 3
[5] = test system: Escherichia coli ATCC25922; assay: Antibacterial activity, broth dilution MIC; assay type: cell-based; details: E. coli, n = 3
[6] = test system: Candida albicans ATCC10231; assay: Antimicrobial activity, broth dilution MIC; assay type: cell-based; details: C. albicans, n = 3
[7] = test system: human lung cancer cell line A549; assay: Cell toxicity assay, MTT; assay type: cell-based; details: A549, MTT, 24 h, n = 3
[8] = test system: Cutibacterium acnes ATCC6919; assay: Antibacterial activity, broth dilution MIC; assay type: cell-based; details: C. acnes, n = 3
[9] = Thermal stability by TG/DTG; assay type: physicochemical; details: first decomposition process, 10 K min^−1, argon
Procedure, shortened: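 Simultaneous thermal analysis ran from 30–500 °C at 10 K min−1 on 3–5 mg sample in an Al2O3 crucible, with α-Al2O3 as reference. Argon served as protective gas at 20 mL min−1 and as purge gas at 60 mL min−1.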

[10] = Aggregation in water by electrical conductivity; assay type: physicochemical; details: for cmc: conductivity, water; for ionization degree α: micelle (cmc); for ΔG^0m / ΔH^0m / ΔS^0m / −TΔS^0m: micellization (cmc)
Procedure, shortened: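 Conductivity of aqueous test compound solutions was measured with a digital conductivity meter and electrode, calibrated against standard KCl, with a thermostat holding ±0.02 K and ±3% relative uncertainty. cmc and cac were taken from the break points, found by fitting the Aguiar equation. α came from the ratio of post- to pre-transition slopes (A2/A1), and micellization thermodynamic functions from the mass action model.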

[11] = Octanol–water partition coefficient, shake-flask method; assay type: physicochemical
Procedure, shortened: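 Shake-flask partitioning was run at 25 and 37 °C in water, SGF (pH 1.2), SIF (pH 6.8) or SBF (pH 7.4). Fluids were prepared per USP without enzyme and pre-saturated with n-octanol (24 h shaking, 24 h separation). Test compound in buffer-saturated octanol (5 mL) was shaken 24 h with 5 mL octanol-saturated buffer, then centrifuged 10 min. The octanol phase was read by UV at 200 nm, and log Ko/w = log Co/(C−Co).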

[12] = Conductivity in low concentration region; assay type: physicochemical; details: in water
Procedure, shortened: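 Conductivity of aqueous test compound solutions was measured at each temperature in double-distilled deionized water (0.8 − 1.0 × 10−4 S m−1 at 298.15 K). The digital meter and electrode were calibrated with standard KCl, and the thermostat held ±0.02 K; relative standard uncertainty was ±3%.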

With `CCCCCCCCCCC(=O)O.O=C1CCC[C@@H]2[C@H]3CCCN4CCC[C@@H](CN12)[C@@H]34` [[Mat][C11]] the IC50 [1] was 450 µM, the “Apparent molar volume at infinite dilution V^0 2,φ” value (“Apparent molar volume” for short) ([2]; 293.15 K) was 386.51 ± 0.35 cm^3 mol^−1 and the “Apparent molar volume” value ([2]; 298.15 K) was 389.66 ± 0.38 cm^3 mol^−1. The “Apparent molar volume” value ([2]; 303.15 K) was 392.77 ± 0.34 cm^3 mol^−1, the “Apparent molar volume” value ([2]; 308.15 K) was 396.26 ± 0.38 cm^3 mol^−1 and the cmc ([3]; Fluorescence (pyrene I1/I3), water) was 0.00384 mol/kg. For the same compound, the “N agg (aggregation number)” value ([3]; ST = 2.5 cmc, fluorescence quenching with CPC) was 77, the MIC [4] was 900 µM and the MIC [5] was 28800 µM. For the same compound, the MIC [6] was 460 µM, the IC50 [7] was 710 µM and the MIC [8] was 460 µM. For the same compound, the “T onset (onset decomposition temperature)” value [9] was 199.4 °C, the cmc ([10]; 293.15 K) was 0.00385 mol/kg and the cmc ([10]; 298.15 K) was 0.00395 mol/kg. It also gave a cmc ([10]; 303.15 K) of 0.00402 mol/kg, a cmc ([10]; 308.15 K) of 0.00407 mol/kg and a cmc ([10]; 313.15 K) of 0.00411 mol/kg. The “ionization degree α” value ([10]; 293.15 K) was 0.8532, the “ionization degree α” value ([10]; 298.15 K) was 0.8429 and the “ionization degree α” value ([10]; 303.15 K) was 0.8267. The “ionization degree α” value ([10]; 308.15 K) was 0.8151, the “ionization degree α” value ([10]; 313.15 K) was 0.7968 and the “ΔG^0m” value ([10]; 293.15 K) was -6.398 kcal/mol. For the same compound, the “ΔH^0m” value ([10]; 293.15 K) was -1.04 kcal/mol, the “ΔS^0m” value ([10]; 293.15 K) was 76.44 J mol^−1 K^−1 and the “−TΔS^0m” value ([10]; 293.15 K) was -5.356 kcal/mol. For the same compound, the “ΔG^0m” value ([10]; 298.15 K) was -6.546 kcal/mol, the “ΔH^0m” value ([10]; 298.15 K) was -0.872 kcal/mol and the “ΔS^0m” value ([10]; 298.15 K) was 79.65 J mol^−1 K^−1. For the same compound, the “−TΔS^0m” value ([10]; 298.15 K) was -5.676 kcal/mol, the “ΔG^0m” value ([10]; 303.15 K) was -6.738 kcal/mol and the “ΔH^0m” value ([10]; 303.15 K) was -0.688 kcal/mol. The “ΔS^0m” value ([10]; 303.15 K) was 83.51 J mol^−1 K^−1, the “−TΔS^0m” value ([10]; 303.15 K) was -6.052 kcal/mol and the “ΔG^0m” value ([10]; 308.15 K) was -6.907 kcal/mol. The “ΔH^0m” value ([10]; 308.15 K) was -0.483 kcal/mol, the “ΔS^0m” value ([10]; 308.15 K) was 87.26 J mol^−1 K^−1 and the “−TΔS^0m” value ([10]; 308.15 K) was -6.427 kcal/mol. The “ΔG^0m” value ([10]; 313.15 K) was -7.122 kcal/mol, the “ΔH^0m” value ([10]; 313.15 K) was -0.258 kcal/mol and the “ΔS^0m” value ([10]; 313.15 K) was 91.70 J mol^−1 K^−1. For the same compound, the “−TΔS^0m” value ([10]; 313.15 K) was -6.864 kcal/mol, the “Log K o/w” value ([11]; pH = 1.2 (SGF), 25 °C) was −0.32 and the “Log K o/w” value ([11]; pH = 1.2 (SGF), 37 °C) was 0.26. The “Log K o/w” value ([11]; pH = 6.8 (SIF), 25 °C) was 0.04, the “Log K o/w” value ([11]; pH = 6.8 (SIF), 37 °C) was 0.35 and the “Log K o/w” value ([11]; pH = 7.0 (ultrapure water), 25 °C) was 0.77. The “Log K o/w” value ([11]; pH = 7.0 (ultrapure water), 37 °C) was 0.91, the “Log K o/w” value ([11]; pH = 7.4 (SBF), 25 °C) was 1.20 and the “Log K o/w” value ([11]; pH = 7.4 (SBF), 37 °C) was 1.27. The “Association constant KA” value ([12]; 298.15 K) was 19.06 ± 1.31 dm^3 mol^−1, the “Limiting molar conductivity Λ0” value ([12]; 298.15 K) was 44.67 ± 0.06 S cm^2 mol^−1 and the “Association constant KA” value ([12]; 303.15 K) was 7.36 ± 1.09 dm^3 mol^−1. The “Limiting molar conductivity Λ0” value ([12]; 303.15 K) was 49.46 ± 0.06 S cm^2 mol^−1, the “Association constant KA” value ([12]; 308.15 K) was 2.04 ± 1.14 dm^3 mol^−1 and the “Limiting molar conductivity Λ0” value ([12]; 308.15 K) was 55.26 ± 0.07 S cm^2 mol^−1.
